“And” between values parts separate entries of the source, which are not always exact repeats. Equal entries are not always repeated. “Also recorded” adds a separate entry of the source.
Tests used:
[1] = type: in vivo, patients
[2] = Pharmacokinetics of 2DG in plasma; type: in vivo, patients
Procedure, shortened: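 Blood samples (5 ml each) were drawn predose, hourly to 6 hr after oral 2DG on cycle 1 day 1, at 24 and 48 hr after cycle 1 day 1, and again on cycle 2 day 1. Plasma extracts were derivatized to 2-aminobenzoic acid derivatives, and 2DG was quantified by HPLC with fluorometric detection.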

FDG uptake = assay: FDG-PET imaging at baseline and day 2: effect of 2DG on FDG uptake; type: in vivo, patients
Procedure, shortened: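 FDG-PET scans were taken at baseline, cycle 1 day 2 and cycle 2 day 15, with 2DG given orally on days 1–14 of 21-day cycles. FDG uptake was expressed as SUV at a selected tumor site divided by liver SUV, with liver serving as the control. Baseline and day 2 ratios were compared in nine patients.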

p62 = p62 protein in peripheral blood mononuclear cells by Western blot; type: in vivo, patients; conditions: PBMCs, immunoblot, normalized to α-tubulin
Procedure, shortened: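 PBMCs were collected from six patients at baseline, 4 hr and 24 hr. Extracts were prepared in Laemmli buffer, resolved by SDS–PAGE and transferred to PVDF. Blots were probed for p62 and α-tubulin, then detected with HRP secondary antibody and ECL. Scanned bands were quantified by optical density, and p62 was normalized to α-tubulin.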

[3] = test system: castrate-resistant prostate cancer (CRPC); assay: Clinical outcome; type: in vivo, patients
Procedure, shortened: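 Oral 2DG, aqueous solution formulated at 100 mg/ml in water, given daily on days 1–14 of 21-day cycles. Dose cohorts were 30, 45 and 60 mg/kg. Each dose was given 1 hr before breakfast, followed by a ~50 ml water rinse of the dosing container. Patients with CRPC were followed for PSA and radiographic disease status across cycles.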

prostate cancer cells = conditions: cited from earlier work
[4] = cycle 1, 30 mg/kg/day oral, n = 3, mean ± SD
[5] = cycle 1, 45 mg/kg/day oral, n = 4, mean ± SD
[6] = cycle 1, 60 mg/kg/day oral, n = 4, mean ± SD
[7] = cycle 2, 30 mg/kg/day oral, n = 3, mean ± SD
[8] = cycle 2, 45 mg/kg/day oral, n = 4, mean ± SD
[9] = cycle 2, 60 mg/kg/day oral, n = 4, mean ± SD

In the case of O=CC[C@@H](O)[C@H](O)[C@H](O)CO [2DG, 2-deoxyglucose], the dose-limiting toxicity ([1]; human, in vivo, 60 mg/kg, 3 weeks) is reported as “grade 3 asymptomatic QTc prolongation”, the “patients with grade 2 fatigue” value ([1]; in vivo) is reported as “three” and the tolerability ([1]; in vivo, 45 mg/kg) is reported as “well tolerated”. The QT interval ([1]; in vivo, 60 mg/kg) was “prolonged”, the “recommended phase II dose” value ([1]; oral, days 1–14 of a 21-day cycle) was 45 mg/kg and the AUC [2, 4] was 821.2±236.2 μmol/Lhr. For the same compound, the Clearance [2, 4] was 232.0 ± 63.8 mL/h, the Cmax [2, 4] was 277 ± 18.6 µM and the AUC [2, 5] was 1107.7±213.3 μmol/Lhr. The Clearance [2, 5] was 243.3 ± 49.4 mL/h, the Cmax [2, 5] was 449 ± 168 µM and the AUC [2, 6] was 2086.2±743.2 μmol/Lhr. For the same compound, the Clearance [2, 6] was 185.0 ± 52.6 mL/h, the AUC [2, 7] was 751.3 ± 181.7 μmol/Lhr and the Clearance [2, 7] was 246.3 ± 56.6 mL/h. It also gave an AUC [2, 8] of 1087.1 ± 441.8 μmol/Lhr, a Clearance [2, 8] of 270.4 ± 126.4 mL/h and an AUC [2, 9] of 1226.9 ± 571.2 μmol/Lhr. The Clearance [2, 9] was 314.9 ± 108.7 mL/h, the “dose dependence of pharmacokinetics” value ([2]; dose levels 30, 45 and 60 mg/kg) was “linear pharmacokinetics; also recorded: linear with dose level” and the Cmax ([2]; human, plasma, po, 30 mg/kg, Cmax, dose level 30 mg/kg oral) was 45 µg/mL. It also gave a Cmax ([2]; human, plasma, po, 45 mg/kg, Cmax, dose level 45 mg/kg oral) of 73.7 µg/mL, a Cmax ([2]; human, plasma, po, 60 mg/kg, Cmax, dose level 60 mg/kg oral) of 122 µg/mL and a blood concentrations reached ([2]; single agent, highest concentrations reached in this study) of 700 µM. The “patients with decreased FDG uptake by day 2 of therapy” value (FDG uptake; FDG-PET, dose level 2 or 3) was “Five of eight and five”, the “Day 2 SUV (ratio site/liver)” value (FDG uptake; patient 5, lung, dose level 2, chest, baseline 6.3) was 11.6 and the “Day 2 SUV (ratio site/liver)” value (FDG uptake; patient 6, cervical, dose level 2, mediastinum, baseline 4.3) was 2. For the same compound, the “Day 2 SUV (ratio site/liver)” value (FDG uptake; patient 7, prostate, dose level 3, L1 vertebral body, baseline 1.2) was 1, the “Day 2 SUV (ratio site/liver)” value (FDG uptake; patient 8, prostate, dose level 3, ischium, baseline 2.8) was 2.0 and the “Day 2 SUV (ratio site/liver)” value (FDG uptake; patient 11, prostate, dose level 2, ilium, baseline 3.8) was 3. The “patients with a decrease in p62 level at 24 hr” value (p62) was “Five of six”, the “cycles on study with radiographically stable disease” value ([3]; individual patients with CRPC) was 8 cycles and 12 cycles and 21 cycles and the “declines in PSA” value ([3]; seven patients with prostate cancer who completed study therapy) was “no declines”. The “effect in prostate cancer cell lines” value (prostate cancer cells; autophagy a mechanism of resistance) was “cytotoxic effect” and the “effect on prostate cancer cells” value (prostate cancer cells; preclinical studies) was “cytotoxic”.
